In data set [1] the test system is MDA-MB-231 breast cancer cells. The class given is cell-based, human. The settings on record: for pIC50: Homo sapiens, MDA-MB-231, read-out: IC50 MDA-MB-231; for AUC MDA-MB-231: area under the dose-response curve, tissue chip, tumor compartment. In short, it runs like this:
(§1)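 Tumour compartment: MDA-MB-231 spheroids (10 × 10^3 cells, formed 4 days before seeding) in 3.5 mg mL−1 collagen. Liver (HepG2/C3A) and stroma (HS-5) compartments: 15 × 10^3 single cells in the same collagen. Medium 1:1 EMEM:DMEM under rocker-driven gravity flow. Test compound medium from day 1, replenished every 2 days, 5 days total. Four concentrations including control, 2–4 replicates; single-dose runs at 50 μM. PrestoBlue 15% v/v, 1 h, ex 560/em 590 nm; AUC computed.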

A further data set deals with HepG2/C3A liver cells. Nature of the data set: Tissue chip liver compartment: viability of HepG2/C3A cells in collagen. Format: cell-based, human. The settings on record: for pIC50: Homo sapiens, HepG2/C3A, read-out: IC50 HepG2/C3A; for AUC HepG2/C3A: area under the dose-response curve, tissue chip, liver compartment. The gist of the method:
as §1

Data set [2] relates to HS-5 bone marrow stromal cells. Nature of the data set: Tissue chip bone marrow stroma compartment: viability of HS-5 cells in collagen. Format: cell-based, human. On the set-up: AUC HS-5: unit not given beside the values. The settings on record: for pIC50: Homo sapiens, HS5, read-out: IC50 HS-5; for AUC HS-5: area under the dose-response curve, tissue chip, bone marrow stroma compartment. The gist of the method: as §1

Data set [3] is described as follows: Tissue chip liver compartment: viability of HepG2/C3A cells in collagen. The settings on record: human. The class given is cell-based, human. In short, it runs like this: as §1
A short description of data set [4]: Tissue chip bone marrow stroma compartment: viability of HS-5 cells in collagen. The class given is cell-based, human. On the set-up: AUC HS-5: unit not given beside the values. The settings on record: human. In short, it runs like this: as §1
Data set [5] deals with MDA-MB-231, HepG2/C3A and HS-5 cells. Nature of the data set: Tissue chip dose response, summary across all three compartments. The class given is cell-based. The settings on record: Homo sapiens, read-out: IC50 values across all compartments. In short, it runs like this:
as §1

pIC50: −log10 of the molar value. Bounds are passed on as bounds.

For the compound `CC(=O)Nc1cccc(-n2c(=O)n(C3CC3)c(=O)c3c(Nc4ccc(I)cc4F)n(C)c(=O)c(C)c32)c1` [Trametinib, trametinib], in data set [1], the pIC50 was 10.22 and the “AUC MDA-MB-231” value is 0.63. Also, in the data set on HepG2/C3A liver cells, the pIC50 was 7.91 and the “AUC HepG2/C3A” value was 0.75. In addition, in data set [2], the pIC50 is less than 6.00 and the “AUC HS-5” value was 0.98.

Broadly, the viability is a read-out of living cells in per cent, often relative to untreated cells. Consider `O=c1[nH]cc(F)c(=O)[nH]1` [5-FU, 5-fluorouracil], for which the viability at 5 days, 50 μM in data set [3] came out at 20%; in data set [4] it was 24%. The pIC50 in data set [5] is 5.00 to 6.00.

`COc1cccc2c1C(=O)c1c(O)c3c(c(O)c1C2=O)C[C@@](O)(C(=O)CO)C[C@@H]3O[C@H]1C[C@H](N)[C@H](O)[C@H](C)O1` [Doxorubicin, doxorubicin]: in data set [1], the pIC50 is 8.26 and the “AUC MDA-MB-231” value was found to be 0.47. For the same compound, in the data set with HepG2/C3A liver cells, the pIC50 is 6.64 and the “AUC HepG2/C3A” value is 0.72. Also, in data set [2], the pIC50 is 8.34 and the “AUC HS-5” value came to 0.45.

Values taken from publication PMC11529822 (Lab on a Chip, 2024).
